Calls of active or inactive are those of the source. No cut-off for these calls is given here.
Key:
[1] = system: Raji; assay: Antiproliferative activity against human Raji cells after 48 hrs by CCK8 assay; assay type: functional, cell-based
Procedure, shortened: (§1)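 Raji and Ramos cells grown in RPMI1640 or IMDM with 10% FBS, 37 °C, 5% CO2. Seeded at 3000-5000 cells/well and left 12-24 h before dosing. Several compound concentrations given for 48 h. CCK-8 then added for 4 h and OD read at 450 nm. IC50 is the concentration giving 50% cell death versus control, calculated from inhibition ratios.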

[2] = target: T1, Tyrosine-protein kinase BTK (Homo sapiens, UniProt Q06187); conditions: at 200 nM
T1 sequence (Q06187 whole entry): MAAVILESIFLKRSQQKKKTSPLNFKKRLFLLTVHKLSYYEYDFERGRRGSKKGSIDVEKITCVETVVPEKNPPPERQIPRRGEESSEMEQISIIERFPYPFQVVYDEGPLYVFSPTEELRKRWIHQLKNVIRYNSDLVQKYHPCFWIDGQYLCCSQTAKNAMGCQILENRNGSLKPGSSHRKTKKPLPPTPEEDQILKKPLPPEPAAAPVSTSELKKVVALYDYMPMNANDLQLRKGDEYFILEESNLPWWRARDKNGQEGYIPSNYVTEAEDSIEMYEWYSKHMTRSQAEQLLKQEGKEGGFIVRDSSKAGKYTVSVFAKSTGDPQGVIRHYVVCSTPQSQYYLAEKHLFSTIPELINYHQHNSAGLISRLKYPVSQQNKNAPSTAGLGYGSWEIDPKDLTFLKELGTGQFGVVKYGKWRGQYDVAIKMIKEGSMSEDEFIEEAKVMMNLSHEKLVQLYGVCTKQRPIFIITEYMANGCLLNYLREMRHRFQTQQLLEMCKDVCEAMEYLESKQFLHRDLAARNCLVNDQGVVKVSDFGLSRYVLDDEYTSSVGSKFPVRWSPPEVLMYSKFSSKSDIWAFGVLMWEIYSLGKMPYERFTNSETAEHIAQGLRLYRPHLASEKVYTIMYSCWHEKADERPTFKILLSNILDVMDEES

[3] = system: Ramos; assay: Antiproliferative activity against human Ramos cells after 48 hrs by CCK8 assay; assay type: functional, cell-based; procedure, shortened: as §1
[4] = target: T2, Phosphatidylinositol 4,5-bisphosphate 3-kinase catalytic subunit delta isoform (Homo sapiens, UniProt O00329); assay: Inhibition of PI3Kdelta (unknown origin) by ADP-gloassay
T2 sequence (O00329 whole entry): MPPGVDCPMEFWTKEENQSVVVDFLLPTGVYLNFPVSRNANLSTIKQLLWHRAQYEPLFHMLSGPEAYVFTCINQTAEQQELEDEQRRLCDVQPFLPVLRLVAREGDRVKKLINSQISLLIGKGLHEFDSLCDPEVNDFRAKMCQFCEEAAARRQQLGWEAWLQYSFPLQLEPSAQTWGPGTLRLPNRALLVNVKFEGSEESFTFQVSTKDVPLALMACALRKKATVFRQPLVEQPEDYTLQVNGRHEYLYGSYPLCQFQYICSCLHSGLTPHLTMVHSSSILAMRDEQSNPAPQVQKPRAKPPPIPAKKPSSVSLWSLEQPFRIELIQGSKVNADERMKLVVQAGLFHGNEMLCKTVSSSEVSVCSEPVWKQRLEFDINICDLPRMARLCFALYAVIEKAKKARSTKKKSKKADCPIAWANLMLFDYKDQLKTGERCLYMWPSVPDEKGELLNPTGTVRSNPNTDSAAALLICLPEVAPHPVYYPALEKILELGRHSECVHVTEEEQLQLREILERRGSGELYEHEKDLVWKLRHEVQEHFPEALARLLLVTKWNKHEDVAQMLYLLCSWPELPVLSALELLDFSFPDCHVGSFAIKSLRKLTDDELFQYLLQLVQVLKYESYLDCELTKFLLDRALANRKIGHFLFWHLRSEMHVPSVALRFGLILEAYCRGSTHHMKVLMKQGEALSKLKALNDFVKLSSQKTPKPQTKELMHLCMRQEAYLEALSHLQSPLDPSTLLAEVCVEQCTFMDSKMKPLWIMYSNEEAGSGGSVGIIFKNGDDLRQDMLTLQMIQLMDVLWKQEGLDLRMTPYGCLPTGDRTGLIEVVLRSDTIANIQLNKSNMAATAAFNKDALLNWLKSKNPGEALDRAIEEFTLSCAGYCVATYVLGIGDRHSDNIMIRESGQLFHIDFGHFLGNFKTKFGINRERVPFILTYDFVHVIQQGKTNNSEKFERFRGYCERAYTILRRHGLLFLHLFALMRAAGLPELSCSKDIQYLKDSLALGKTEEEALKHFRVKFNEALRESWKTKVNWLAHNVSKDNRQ
Procedure, shortened: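 PI3K isoform activity was measured with the PI3K-Glo Class I Profiling Kit, a luminescent ADP-Glo-type read-out, following the manufacturer's protocol.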

[5] = target: T3, Phosphatidylinositol 4,5-bisphosphate 3-kinase catalytic subunit delta isoform (Homo sapiens) (UniProt O00329); assay: Inhibition of PI3Kdelta (unknown origin) at 200 nM by ADP-gloassay relative to control
T3 sequence (whole entry): T2 sequence (O00329 whole entry)
Procedure, shortened: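 PI3Kδ was tested with the PI3K-Glo Class I Profiling Kit and a luminescence read-out, following the manufacturer's protocol. Each compound was tested at a single concentration of 200 nM and expressed as percent inhibition versus control.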

[6] = target: T1, Tyrosine-protein kinase BTK; assay: Inhibition of BTK (unknown origin) by ADP-gloassay
[7] = system: Ramos; assay: Cell cycle arrest in human Ramos cells assessed as accumulation at G2/M phase at 5 uM after 48 hrs by propidium iodide staining based flow cytometric analysis (reference value: 4.26%); assay type: functional
[8] = target: Phosphatidylinositol 4,5-bisphosphate 3-kinase catalytic subunit gamma isoform (Homo sapiens, UniProt P48736); assay: Inhibition of PI3Kgamma (unknown origin) by ADP-gloassay
Chain of Phosphatidylinositol 4,5-bisphosphate 3-kinase catalytic subunit gamma isoform (P48736 whole entry, canonical isoform): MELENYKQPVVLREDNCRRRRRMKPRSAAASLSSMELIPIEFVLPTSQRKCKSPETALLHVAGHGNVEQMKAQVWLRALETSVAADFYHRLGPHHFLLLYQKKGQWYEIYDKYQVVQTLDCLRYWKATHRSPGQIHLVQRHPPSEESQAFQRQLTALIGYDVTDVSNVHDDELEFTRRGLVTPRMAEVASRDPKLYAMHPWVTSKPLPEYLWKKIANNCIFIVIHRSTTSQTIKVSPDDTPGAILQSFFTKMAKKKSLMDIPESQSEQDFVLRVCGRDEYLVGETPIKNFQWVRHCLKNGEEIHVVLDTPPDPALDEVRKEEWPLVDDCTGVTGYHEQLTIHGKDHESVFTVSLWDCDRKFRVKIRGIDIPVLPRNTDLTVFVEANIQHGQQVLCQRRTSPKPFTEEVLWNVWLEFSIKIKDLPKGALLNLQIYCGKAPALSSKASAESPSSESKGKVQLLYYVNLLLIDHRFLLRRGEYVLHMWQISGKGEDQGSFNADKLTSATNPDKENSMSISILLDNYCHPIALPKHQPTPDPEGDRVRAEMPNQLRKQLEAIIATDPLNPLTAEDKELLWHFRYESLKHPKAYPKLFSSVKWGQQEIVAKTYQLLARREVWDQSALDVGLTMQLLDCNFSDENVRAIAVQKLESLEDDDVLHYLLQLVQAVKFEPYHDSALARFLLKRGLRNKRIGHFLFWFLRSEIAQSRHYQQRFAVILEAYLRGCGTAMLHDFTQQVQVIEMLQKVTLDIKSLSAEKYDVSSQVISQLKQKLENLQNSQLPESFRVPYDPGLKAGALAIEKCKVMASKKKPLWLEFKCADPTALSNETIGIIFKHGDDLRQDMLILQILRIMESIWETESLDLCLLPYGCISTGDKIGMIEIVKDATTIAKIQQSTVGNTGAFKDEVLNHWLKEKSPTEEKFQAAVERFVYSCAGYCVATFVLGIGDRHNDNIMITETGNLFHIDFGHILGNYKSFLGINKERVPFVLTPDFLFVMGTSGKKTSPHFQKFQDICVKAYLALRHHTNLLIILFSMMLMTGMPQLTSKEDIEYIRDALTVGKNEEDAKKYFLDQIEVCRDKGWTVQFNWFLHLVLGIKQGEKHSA
Procedure, shortened: (§2)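 PI3K isoform activity was measured with the PI3K-Glo Class I Profiling Kit, a luminescent ADP-Glo-type read-out, following the manufacturer's protocol. Compounds were tested over 1 nM–5 μM to give IC50 values.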

[9] = target: Phosphatidylinositol 4,5-bisphosphate 3-kinase catalytic subunit alpha isoform (Homo sapiens, UniProt P42336); assay: Inhibition of PI3Kalpha (unknown origin) by ADP-gloassay; procedure, shortened: as §2
Chain of Phosphatidylinositol 4,5-bisphosphate 3-kinase catalytic subunit alpha isoform (P42336 whole entry, canonical isoform): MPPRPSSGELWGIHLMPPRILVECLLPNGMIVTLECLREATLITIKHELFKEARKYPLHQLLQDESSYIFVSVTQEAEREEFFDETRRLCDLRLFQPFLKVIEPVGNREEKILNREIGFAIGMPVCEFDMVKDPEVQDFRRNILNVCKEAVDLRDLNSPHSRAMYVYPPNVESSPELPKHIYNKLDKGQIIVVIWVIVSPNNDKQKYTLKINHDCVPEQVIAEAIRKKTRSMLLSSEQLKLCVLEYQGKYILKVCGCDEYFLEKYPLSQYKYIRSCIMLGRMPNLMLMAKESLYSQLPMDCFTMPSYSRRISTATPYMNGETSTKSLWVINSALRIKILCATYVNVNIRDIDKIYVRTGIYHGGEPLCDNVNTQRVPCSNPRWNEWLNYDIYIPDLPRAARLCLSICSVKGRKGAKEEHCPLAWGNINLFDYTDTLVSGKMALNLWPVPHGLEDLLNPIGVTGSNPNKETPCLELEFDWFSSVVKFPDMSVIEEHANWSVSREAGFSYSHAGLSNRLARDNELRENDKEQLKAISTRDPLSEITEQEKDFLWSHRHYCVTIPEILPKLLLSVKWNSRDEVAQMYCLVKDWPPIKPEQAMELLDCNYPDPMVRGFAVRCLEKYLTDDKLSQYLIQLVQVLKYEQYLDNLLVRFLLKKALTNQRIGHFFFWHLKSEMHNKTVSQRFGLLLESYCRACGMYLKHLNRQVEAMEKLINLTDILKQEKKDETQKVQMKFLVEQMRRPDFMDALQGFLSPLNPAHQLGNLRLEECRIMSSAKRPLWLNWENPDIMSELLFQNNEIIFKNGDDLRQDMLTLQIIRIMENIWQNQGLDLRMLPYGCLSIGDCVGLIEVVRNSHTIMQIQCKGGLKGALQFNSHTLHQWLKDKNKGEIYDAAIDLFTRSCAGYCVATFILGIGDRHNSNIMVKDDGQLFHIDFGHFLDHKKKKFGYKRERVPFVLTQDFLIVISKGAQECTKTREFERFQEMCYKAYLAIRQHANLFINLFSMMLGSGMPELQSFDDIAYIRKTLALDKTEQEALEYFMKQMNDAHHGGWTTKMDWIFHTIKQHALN

[10] = system: Ramos; assay: Induction of apoptosis in human Ramos cells assessed as early apoptotic cells at 5 uM after 48 hrs by Annexin-V-FITC/propidium iodide staining based flow cytometric analysis (reference value: 1.08%); assay type: functional
[11] = system: Ramos; assay: Cell cycle arrest in human Ramos cells assessed as accumulation at S phase at 5 uM after 48 hrs by propidium iodide staining based flow cytometric analysis (reference value: 71.08%); assay type: functional
[12] = target: Phosphatidylinositol 4,5-bisphosphate 3-kinase catalytic subunit beta isoform (Homo sapiens, UniProt P42338); assay: Inhibition of PI3Kbeta (unknown origin) by ADP-gloassay; procedure, shortened: as §2
Chain of Phosphatidylinositol 4,5-bisphosphate 3-kinase catalytic subunit beta isoform (P42338 whole entry, canonical isoform): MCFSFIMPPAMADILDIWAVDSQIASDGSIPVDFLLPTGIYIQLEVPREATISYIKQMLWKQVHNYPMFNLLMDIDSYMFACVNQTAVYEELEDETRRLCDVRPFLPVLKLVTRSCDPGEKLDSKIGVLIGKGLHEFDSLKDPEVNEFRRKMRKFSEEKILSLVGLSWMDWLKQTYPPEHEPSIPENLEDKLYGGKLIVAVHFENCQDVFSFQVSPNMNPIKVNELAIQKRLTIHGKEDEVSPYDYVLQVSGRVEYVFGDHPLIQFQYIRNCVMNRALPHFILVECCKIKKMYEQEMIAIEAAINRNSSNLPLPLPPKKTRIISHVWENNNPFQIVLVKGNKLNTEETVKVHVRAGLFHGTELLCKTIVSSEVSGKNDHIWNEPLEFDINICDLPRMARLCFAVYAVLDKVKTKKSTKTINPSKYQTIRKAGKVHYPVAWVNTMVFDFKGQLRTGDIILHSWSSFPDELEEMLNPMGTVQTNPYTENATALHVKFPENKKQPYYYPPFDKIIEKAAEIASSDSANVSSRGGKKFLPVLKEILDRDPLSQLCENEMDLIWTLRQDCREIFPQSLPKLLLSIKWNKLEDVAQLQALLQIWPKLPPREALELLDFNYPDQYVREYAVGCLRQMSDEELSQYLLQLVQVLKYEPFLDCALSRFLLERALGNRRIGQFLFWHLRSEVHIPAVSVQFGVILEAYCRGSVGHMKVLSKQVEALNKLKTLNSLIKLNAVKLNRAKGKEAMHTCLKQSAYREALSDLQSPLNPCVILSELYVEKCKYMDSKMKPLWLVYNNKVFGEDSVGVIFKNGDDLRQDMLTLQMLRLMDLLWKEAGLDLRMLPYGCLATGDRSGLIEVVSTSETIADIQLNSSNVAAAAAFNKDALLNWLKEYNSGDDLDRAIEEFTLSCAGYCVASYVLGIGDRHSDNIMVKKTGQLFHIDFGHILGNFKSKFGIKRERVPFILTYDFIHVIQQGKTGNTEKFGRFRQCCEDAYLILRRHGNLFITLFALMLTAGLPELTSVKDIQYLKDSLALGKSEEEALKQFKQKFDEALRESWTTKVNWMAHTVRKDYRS

[13] = system: Ramos; assay: Induction of apoptosis in human Ramos cells assessed as viable cells at 5 uM after 48 hrs by Annexin-V-FITC/propidium iodide staining based flow cytometric analysis (reference value: 96.83%); assay type: functional; conditions: read-out: Activity
[14] = system: Ramos; assay: Cell cycle arrest in human Ramos cells assessed as accumulation at apoptotic phase at 5 uM after 48 hrs by propidium iodide staining based flow cytometric analysis (reference value: 5.03%); assay type: functional
[15] = target: T3, Phosphatidylinositol 4,5-bisphosphate 3-kinase catalytic subunit delta isoform (Homo sapiens); assay: Inhibition of PI3Kdelta in human Ramos cells assessed as reduction in mTOR phosphorylation at Ser2481 residues at 0.25 to 4 uM after 4 hrs by Western blot analysis; assay type: cell-based
Procedure, shortened: (§3)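 Cells were treated with compound for 4 h, then stimulated or not with anti-human IgM F(ab')2. They were lysed in Tris-Cl pH 6.8/4% SDS/glycerol/β-mercaptoethanol buffer on ice and protein was quantified by BCA. Equal protein was run on 12% SDS-PAGE and transferred to PVDF. Blots were probed with specific primary antibodies overnight at 4 °C and HRP secondaries 1 h at 37 °C, with ECL detection.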

[16] = target: Serine/threonine-protein kinase mTOR (Homo sapiens, UniProt P42345); assay: Inhibition of mTOR (unknown origin) by ADP-gloassay
[17] = system: Ramos; assay: Induction of apoptosis in human Ramos cells assessed as late apoptotic cells at 5 uM after 48 hrs by Annexin-V-FITC/propidium iodide staining based flow cytometric analysis (reference value: 0.98%); assay type: functional
[18] = system: Ramos; assay: Induction of apoptosis in human Ramos cells assessed as necrotic cells at 5 uM after 48 hrs by Annexin-V-FITC/propidium iodide staining based flow cytometric analysis (reference value: 1.11%); assay type: functional
[19] = system: Ramos; assay: Cell cycle arrest in human Ramos cells assessed as accumulation at G0/G1 phase at 5 uM after 48 hrs by propidium iodide staining based flow cytometric analysis (reference value: 24.65%); assay type: functional
[20] = target: T3, Phosphatidylinositol 4,5-bisphosphate 3-kinase catalytic subunit delta isoform (Homo sapiens); assay: Inhibition of PI3Kdelta in human Ramos cells assessed as reduction in Akt phosphorylation at Ser473 residues at 0.25 to 4 uM after 4 hrs by Western blot analysis; assay type: cell-based; procedure, shortened: as §3
[21] = target: T3, Phosphatidylinositol 4,5-bisphosphate 3-kinase catalytic subunit delta isoform (Homo sapiens); assay: Inhibition of PI3Kdelta in human Ramos cells assessed as reduction in Akt phosphorylation at Ser473 residues at 0.25 to 1 uM after 4 hrs by Western blot analysis; assay type: cell-based
Procedure, shortened: (§4)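 Ramos cells pretreated with compound for 4 h, then stimulated or not with anti-human IgM F(ab')2. Cells were washed in PBS and lysed on ice for 0.5 h in Tris-Cl pH 6.8/SDS/glycerol/β-mercaptoethanol/PMSF/NaF/DTT buffer, then heated. Protein was quantified by BCA, with equal amounts run on 12% SDS-PAGE and semi-dry blotted to PVDF. Primary antibodies overnight at 4 °C, HRP secondary 1 h at 37 °C, ECL detection on film.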

[22] = target: T3, Phosphatidylinositol 4,5-bisphosphate 3-kinase catalytic subunit delta isoform (Homo sapiens); assay: Inhibition of PI3Kdelta in human Ramos cells assessed as reduction in mTOR phosphorylation at Ser2481 residues at 0.25 to 1 uM after 4 hrs by Western blot analysis; assay type: cell-based; procedure, shortened: as §4
[23] = system: Raji; assay: Antiproliferative activity against human Raji cells at 5 uM up to 24 hrs by CCK8 assay; assay type: functional, cell-based
Procedure, shortened: (§5)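 Raji (Burkitt lymphoma) cells in RPMI1640 or IMDM with 10% FBS, 37 °C, 5% CO2; seeded 3000-5000 cells/well, preincubated 12-24 h, then exposed to compound. Cells collected at different times and viability read by CCK-8 (4 h incubation, OD 450 nm).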

[24] = system: Raji; assay: Antiproliferative activity against human Raji cells at 5 uM after 24 hrs by CCK8 assay; assay type: functional, cell-based; procedure, shortened: as §5

SMILES | IC50 [1] [µM] | inhibition [2] [%] | IC50 [3] [µM] | inhibition [5] | IC50 [6] [µM] | other results
C=CC(=O)Nc1ccc(-n2c(=O)ccc3oc4ccc(-c5ccc(F)nc5)cc4c32)cc1 | 7.3 | 32.1 | 1.65 | 31.7% | – | IC50 [4]: 1.27 µM
C=CC(=O)Nc1cccc(-n2c(=O)ccc3oc4ccc(-c5ccc(F)nc5)cc4c32)c1 | 2.2 | – | 1.86 | 34% | – | IC50 [4]: 0.92 µM
C=CC(=O)Nc1cccc(-n2c(=O)ccc3oc4ccc(-c5ccc(OC)nc5)cc4c32)c1 | 2.4 | 67.3 | 1.3 | 11.3% | 0.08 | –
C=CC(=O)Nc1cccc(-n2c(=O)ccc3oc4ccc(-c5cccnc5)cc4c32)c1 | 2.1 | 86.8 | 2.65 | 58.1% | 0.074 | Activity [7]: 4.64%; IC50 [8]: 2.18 µM; IC50 [9]: 0.855 µM; Activity [10]: 37.62%; Activity [11]: 34.56%; IC50 [4]: 0.17 µM; IC50 [12]: 2.82 µM; viability at 5 µM [13]: 9.55%; Activity [14]: 55.36%; inhibition [15]: Active; IC50 [16]: > 10 µM; Activity [17]: 52.16%; Activity [18]: 0.67%; Activity [19]: 60.8%; inhibition [20]: Active
C=CC(=O)Nc1ccc(-n2c(=O)ccc3oc4ncc(-c5cccnc5)cc4c32)cc1 | 7.4 | 38.7 | 1.33 | 34.2% | – | IC50 [4]: 1 µM
COc1ccc(-c2cnc3oc4ccc(=O)n(-c5ccc(NC(=O)CN6CCNCC6)cc5)c4c3c2)cn1 | 33.7 | 32 | – | inactive | – | –
COc1ccc(-c2cnc3oc4ccc(=O)n(-c5ccc(NC(=O)CN(C)C)cc5)c4c3c2)cn1 | > 40 | 58.8 | – | inactive | 0.15 | –
Cn1c(=O)n(-c2ccc(C(C)(C)C#N)cc2)c2c3cc(-c4cnc5ccccc5c4)ccc3ncc21 [DACTOLISIB] | 0.22 | – | 0.0068 | – | – | Activity [7]: 5%; inhibition [21]: Active; Activity [10]: 53.54%; Activity [11]: 35.34%; viability at 5 µM [13]: 5.78%; Activity [14]: 58.92%; Activity [17]: 40.03%; Activity [18]: 0.64%; inhibition [22]: Active; Activity [19]: 59.66%
CN(C)CC(=O)Nc1ccc(-n2c(=O)ccc3oc4ccc(-c5cccc6[nH]ccc56)cc4c32)cc1 | 18.8 | 47.2 | – | inactive | – | –
COc1ccc(-c2cnc3oc4ccc(=O)n(-c5ccc(NC(=O)CN6CCCCC6)cc5)c4c3c2)cn1 | > 40 | 55 | – | inactive | 0.125 | –
CN(C)CC(=O)Nc1ccc(-n2c(=O)ccc3oc4ccc(-c5ccc(O)cc5)cc4c32)cc1 | 1.8 | 51.7 | – | inactive | 0.15 | –
C=CC(=O)N1CCC[C@@H](n2nc(-c3ccc(Oc4ccccc4)cc3)c3c(N)ncnc32)C1 [IBRUTINIB] | – | – | 5.8 | – | – | Activity [23]: inactive; Activity [7]: 4.26%; Activity [24]: Active; Activity [10]: 5.12%; Activity [11]: 65.18%; viability at 5 µM [13]: 91.8%; Activity [14]: 4.33%; Activity [17]: 2.71%; Activity [18]: 0.37%; Activity [19]: 30.5%
CN(C)CC(=O)Nc1ccc(-n2c(=O)ccc3oc4ccc(C5CCNCC5)cc4c32)cc1 | 2.4 | 33.1 | – | inactive | – | –
CN(C)CC(=O)Nc1ccc(-n2c(=O)ccc3oc4ccc(C5CCN(C(=O)OC(C)(C)C)CC5)cc4c32)cc1 | 7 | 49.2 | – | inactive | – | –
CN(C)CC(=O)Nc1ccc(-n2c(=O)ccc3oc4ccc(-c5cccnc5)cc4c32)cc1 | 7.1 | 63.4 | 3.43 | inactive | 0.05 | –
